ChEMBL document CHEMBL1240483, “Novel N-phenyl dichloroacetamide derivatives as anticancer reagents: design, synthesis and biological evaluation” (Eur J Med Chem, 2010)

What was measured:
[1] = system: KB; test: Anticancer activity against human KB cells after 72 hrs by MTT assay; type: functional, cell-based
Method in brief: (§1)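 Cells seeded at 3000/well and grown 24 h: A549 in F12-K, BGC-823, KB and BEL-7402 in RPMI 1640, all with 10% FBS at 37 °C in 5% CO2. Drug added at 10 concentrations from 4×10^-4 to 1×10^-7 M and incubated 72 h. MTT added for 4 h at 37 °C, then SDS/isobutanol/HCl lysis overnight. A570 read. IC50 from three independent tests.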

[2] = system: A549; test: Anticancer activity against human A549 cells after 72 hrs by MTT assay; type: functional, cell-based; details: A549, 72 h; method in brief: as §1
[3] = system: Bel-7402; test: Anticancer activity against human Bel7402 cells after 72 hrs by MTT assay; type: functional, cell-based; details: Bel-7402, 72 h; method in brief: as §1
[4] = system: BGC-823; test: Anticancer activity against human BGC823 cells after 72 hrs by MTT assay; type: functional, cell-based; details: BGC-823, 72 h; method in brief: as §1
[5] = Toxicity in intragastrically administered Kunming mouse after 14 days; type: organism-based; details: in vivo, po
[6] = system: A549; test: Induction of apoptosis in human A549 cells assessed as late apoptotic cells at 30 uM after 48 hrs by annexin-V/propidium iodide based FACS analysis; type: functional
Method in brief: (§2)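 A549 cells grown in F12-K with 10% FBS at 37 °C under 5% CO2. Exposed for 24 or 48 h to 0, 10, 15 or 30 μM, then trypsinized, pelleted and stained with Annexin V-FITC/PI for flow cytometry. Late apoptotic cells taken as the Q2 quadrant.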

[7] = system: A549; test: Induction of apoptosis in human A549 cells assessed as late apoptotic cells at 10 uM after 48 hrs by annexin-V/propidium iodide based FACS analysis; type: functional; method in brief: as §2
[8] = system: A549; test: Induction of apoptosis in human A549 cells assessed as late apoptotic cells at 10 uM after 24 hrs by annexin-V/propidium iodide based FACS analysis; type: functional; method in brief: as §2
[9] = system: A549; test: Induction of apoptosis in human A549 cells assessed as early apoptotic cells at 30 uM after 48 hrs by annexin-V/propidium iodide based FACS analysis; type: functional
Method in brief: (§3)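 A549 cells (F12-K, 10% FBS, 37 °C, 5% CO2) treated at 0, 10, 15 or 30 μM for 24 or 48 h, then trypsinized and resuspended in PBS. Stained with Annexin V-FITC/PI kit and analysed by flow cytometry. Early apoptotic cells counted in the Q4 quadrant.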

[10] = system: A549; test: Induction of apoptosis in human A549 cells assessed as late apoptotic cells at 30 uM after 24 hrs by annexin-V/propidium iodide based FACS analysis; type: functional; method in brief: as §2
[11] = system: A549; test: Induction of apoptosis in human A549 cells assessed as early apoptotic cells at 10 uM after 24 hrs by annexin-V/propidium iodide based FACS analysis; type: functional; method in brief: as §3
[12] = system: A549; test: Induction of apoptosis in human A549 cells assessed as early apoptotic cells at 10 uM after 48 hrs by annexin-V/propidium iodide based FACS analysis; type: functional; method in brief: as §3
[13] = system: A549; test: Induction of apoptosis in human A549 cells assessed as early apoptotic cells at 30 uM after 24 hrs by annexin-V/propidium iodide based FACS analysis; type: functional; method in brief: as §3
[14] = system: A549; test: Induction of apoptosis in human A549 cells assessed as early apoptotic cells at 15 uM after 24 hrs by annexin-V/propidium iodide based FACS analysis; type: functional; method in brief: as §3
[15] = system: A549; test: Induction of apoptosis in human A549 cells assessed as late apoptotic cells at 15 uM after 48 hrs by annexin-V/propidium iodide based FACS analysis; type: functional; method in brief: as §2
[16] = system: A549; test: Induction of apoptosis in human A549 cells assessed as late apoptotic cells at 15 uM after 24 hrs by annexin-V/propidium iodide based FACS analysis; type: functional; method in brief: as §2
[17] = system: A549; test: Induction of apoptosis in human A549 cells assessed as early apoptotic cells at 15 uM after 48 hrs by annexin-V/propidium iodide based FACS analysis; type: functional; method in brief: as §3

| SMILES | IC50 [1] | IC50 [2] | IC50 [3] | IC50 [4] | also measured |
| --- | --- | --- | --- | --- | --- |
| O=C(Nc1cccc(Br)c1)C(Cl)Cl | 8.18 µM | 7.8 µM | 7.72 µM | 95.3 µM | – |
| O=C(Nc1ccccc1F)C(Cl)Cl | – | 87.5 µM | – | – | – |
| O=C(Nc1ccccc1Cl)C(Cl)Cl | – | 50.1 µM | – | – | – |
| O=C(Nc1cccc(C(F)(F)F)c1)C(Cl)Cl | 8.86 µM | 12.2 µM | 5.97 µM | 143 µM | – |
| O=C(Nc1cccc(S(=O)(=O)c2cccc(NC(=O)C(Cl)Cl)c2)c1)C(Cl)Cl | 24 µM | 5.89 µM | 15.9 µM | 198 µM | – |
| O=C([O-])C(Cl)Cl.[Na+] [SODIUM DICHLOROACETATE] | 1420 µM | 1010 µM | 860 µM | 1050 µM | – |
| C#Cc1cccc(NC(=O)C(Cl)Cl)c1 | 6.26 µM | 11.2 µM | 4.74 µM | 172 µM | – |
| COc1cccc(NC(=O)C(Cl)Cl)c1 | 57.7 µM | 25.8 µM | 54.8 µM | 179 µM | – |
| O=C(Nc1ccccc1NC(=O)C(Cl)Cl)C(Cl)Cl | – | 131 µM | – | – | – |
| O=C(Nc1cccc(OC(F)(F)F)c1)C(Cl)Cl | 7.41 µM | 15.1 µM | 10.3 µM | 142 µM | – |
| O=C(Nc1cccc(Cl)c1)C(Cl)Cl | – | 14.8 µM | 44.5 µM | – | LD50 at 336 h [5]: 4550 mg/kg |
| O=C(Nc1ccc(Cl)c(Cl)c1)C(Cl)Cl | 7.05 µM | 5.09 µM | 7.37 µM | 177 µM | – |
| O=C(Nc1cccc(Cl)c1Cl)C(Cl)Cl | 217 µM | – | 180 µM | – | – |
| O=C(Nc1cc(Cl)ccc1Cl)C(Cl)Cl | 11.5 µM | 12.4 µM | 18.2 µM | – | – |
| O=C(Nc1cccc(I)c1)C(Cl)Cl | 5.25 µM | 4.76 µM | 5.39 µM | 58.8 µM | Activity [6]: 35.6%; Activity [7]: 17.6%; Activity [8]: 8.6%; Activity [9]: 10.6%; Activity [10]: 20.3%; Activity [11]: 10.8%; LD50 at 336 h [5]: 1120 mg/kg; Activity [12]: 7.8%; Activity [13]: 15.2%; Activity [14]: 9.2%; Activity [15]: 22.6%; Activity [16]: 19.3%; Activity [17]: 8.7% |
| O=C(Nc1ccccc1Br)C(Cl)Cl | 67.9 µM | 37 µM | 38.2 µM | – | – |
| O=C(Nc1cccc(SC(F)(F)F)c1)C(Cl)Cl | 4.84 µM | 14.1 µM | 6.54 µM | 123 µM | – |
| O=C(Nc1ccccc1)C(Cl)Cl | – | 130 µM | – | – | – |
| O=C(Nc1cccc(S(=O)(=O)C(F)(F)F)c1)C(Cl)Cl | 20.6 µM | 6.53 µM | 9.01 µM | 64 µM | – |
| Cc1cccc(NC(=O)C(Cl)Cl)c1 | – | 41.1 µM | – | – | – |
| O=C(Nc1cc(Cl)cc(Cl)c1)C(Cl)Cl | 4.53 µM | 4.4 µM | 4.65 µM | 60.1 µM | – |

Now from value to compound, other results behind:

| IC50 [1] | IC50 [2] | IC50 [3] | IC50 [4] | SMILES | also measured |
| --- | --- | --- | --- | --- | --- |
| 253 µM | 198 µM | 194 µM | – | O=C(Nc1ccccc1[N+](=O)[O-])C(Cl)Cl | – |
| 44.7 µM | 18 µM | 15.7 µM | 123 µM | O=C(Nc1cccc([N+](=O)[O-])c1)C(Cl)Cl | – |
| – | 48.9 µM | – | – | Cc1ccc(NC(=O)C(Cl)Cl)cc1 | – |
| 2.08 µM | 10.6 µM | 3.61 µM | 203 µM | O=C(Nc1ccc(SC(F)(F)F)cc1)C(Cl)Cl | – |
| 9.71 µM | 8.5 µM | 72.8 µM | 146 µM | O=C(Nc1ccc(S(=O)(=O)C(F)(F)F)cc1)C(Cl)Cl | – |
| 21.7 µM | 13.7 µM | 9.77 µM | – | O=C(Nc1ccc(Br)cc1)C(Cl)Cl | – |
| 60.9 µM | 66.5 µM | 48.4 µM | – | N#Cc1cccc(NC(=O)C(Cl)Cl)c1 | – |
| 60.8 µM | 20.4 µM | 49.6 µM | – | O=C(Nc1ccc(Cl)cc1)C(Cl)Cl | – |
| – | 68.4 µM | – | – | O=C(Nc1ccc(F)cc1)C(Cl)Cl | – |
| 60.6 µM | 34.4 µM | 29.5 µM | 190 µM | O=C(Nc1ccc([N+](=O)[O-])cc1)C(Cl)Cl | – |
| 278 µM | 80.9 µM | 192 µM | – | COc1ccc(NC(=O)C(Cl)Cl)cc1 | – |
| 66.2 µM | 12.5 µM | 11.9 µM | 222 µM | O=C(Nc1ccc(I)cc1)C(Cl)Cl | – |
